# Only some compounds are listed: those with a hit (about 2.1% of all), similar ones and a draw of the others.
# cardiac RTF act – increases calcium sensitivity of human cardiac regulated thin filaments. activation, % at 7.2 µM. actives 0.24% (n = 340,000). IANBD-labeled TnC RTF fluorescence at EC20 calcium; 0% EC20 calcium, 100% full calcium. P19429+P45379;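 active means activation above the mean over all tested compounds plus 3 SD, cut at about 30% in these data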;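 further: rise in fluorescence read as greater calcium sensitivity of cardiac thin filaments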
# ARNT TACC3 PPI – disruptors of human ARNT/TACC3 interaction; Q9Y6A5; AlphaScreen His-ARNT PAS-B/GST-TACC3 binding, luminescence; TACC3 fragment carries E629A point mutation; inhibition, % at 9.99 µM; actives 0.66% (n = 390,000); AID 623870;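 active means mean inhibition of replicates at least 50% and at least half of replicates each reaching 50%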
# Mot1-301 SUMO – SUMOylation pathway inhibition by Mot1-301 growth rescue | S. cerevisiae Mot1-301 growth rescue, ATP luminescence, 38.5C; percent above DMSO median, 100 means doubled | growth rescue, % at 18.8 µM | actives 1% (n = 320,000);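 active means every valid replicate shows activation above 250% relative to neutral control wells; inactive means the rest, any valid replicate at or below 250%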
# Cardiac RTF inh – cardiac RTF calcium desensitization; inhibition, % at 7.15 µM; IANBD-labeled cardiac RTF, Ca2+ fluorescence; actives 0.12% (n = 340,000); P19429+P45379;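 active means inhibition above the mean inhibition of all tested compounds plus 3 SD, cut at about 17% in these data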;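 further: assay run at fixed EC70 calcium of 1.6 mM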
# Efflux pump mplx – antifungal efflux pump inhibition, Nile Red retention. S. cerevisiae Candida pump triplex. inhibition, % at 10 µM. actives 0.44% (n = 330,000). AID 485275;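 active means plate passing quality check with inhibition over a set limit, or well fluorescence over plate mean plus 4 SD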;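 further: Nile Red retained in pooled yeast measured as flow cytometry median fluorescence; higher means more Nile Red kept so more efflux inhibition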
# UCH37 inh – human UCH37 deubiquitinating enzyme inhibition; Q9Y5K5; purified proteasome/UCH37, Ub-AMC cleavage fluorescence; inhibition, % (no concentration beside the values); actives 0.33% (n = 330,000);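 active means mean inhibition over replicate wells above about 20%, limit read from the data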
# Target sequence (Q9Y5K5 whole entry, looked up): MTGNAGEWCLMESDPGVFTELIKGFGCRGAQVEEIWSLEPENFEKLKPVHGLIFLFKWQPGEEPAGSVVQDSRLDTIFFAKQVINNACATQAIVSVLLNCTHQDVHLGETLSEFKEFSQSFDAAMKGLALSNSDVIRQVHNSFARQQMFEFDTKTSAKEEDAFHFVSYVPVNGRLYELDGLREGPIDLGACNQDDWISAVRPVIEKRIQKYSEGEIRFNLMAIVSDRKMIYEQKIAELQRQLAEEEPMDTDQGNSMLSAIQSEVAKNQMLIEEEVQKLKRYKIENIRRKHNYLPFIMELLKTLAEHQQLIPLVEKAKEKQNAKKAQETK
#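 Assay system: Proteasome-bound UCH37. Buffer or medium: pH 7.4 Tris-HCl (50 mM) with ovalbumin, ATP-MgCl2, DTT. Incubation: 30 min preincubation with enzyme, 25 min cleavage at room temperature. Measured by: fluorescence, ex 355 nm, em 460 nm. Read-out basis: percent inhibition. Control set: wells without proteasome as full block, compound-free enzyme plus substrate as uninhibited.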
# Numbers stand for hits; - = inactive; . = not tested or not shown; + = active, no number; ! = not confirmed by another sample.
SMILES,cardiac RTF act,ARNT TACC3 PPI,Mot1-301 SUMO,Cardiac RTF inh,Efflux pump mplx,UCH37 inh
Clc1ccc(NCc2ccsc2)cc1,.,.,408,.,-,.
CCNC(=O)COc1ccc(C=NNC(=O)c2cccnc2)cc1OC,.,.,.,.,.,-
CN(C)CCN1C(=O)C(=O)/C(=C(/O)c2ccc(S(=O)(=O)N3CCOCC3)cc2)C1c1ccccc1 (stereo not drawn),-,-,315,-,-,-
COc1ccccc1NC1=C(N2CCCCC2)C(=O)c2ccccc2C1=O,-,-,-,-,-,52
COCCCNCCOc1ccc(C(C)(C)c2ccccc2)cc1,-,-,824.2,-,-,-
COc1ccc(Nc2nc3cc(C)ccc3cc2C#N)cc1,-,-,-,-,-,-
COc1cccc(NC(=O)c2ccncc2)c1,-,-,-,-,-,-
COCc1cc(CN2CCCC2)c(O)c2ncccc12,-,60.0,-,-,-,-
O=C(CSc1nc2ccccc2o1)NN=Cc1ccccc1C(=O)O,.,.,.,.,.,-
CC(=NNC(=O)c1cccnc1)c1ccc(C)c([N+](=O)[O-])c1,.,.,.,.,.,-
CN(C)c1ccc(-c2sc(Nc3ccccc3)n[n+]2-c2ccc(F)cc2)cc1,-,-,-,-,-,-
Oc1ccc(CNc2ccccc2F)c2cccnc12,-,49,-,-,-,-
O=C(CSc1nncs1)Nc1nnc(-c2ccccc2)o1,-,53.5,-,-,-,-
CC(=NNC(N)=S)C1C2C3CC4C5CC(C42)C1C53 (stereo not drawn),.,.,.,.,.,-
CC1=C(C(=O)c2ccccc2)C(c2ccc(O)cc2)NC(=S)N1 (stereo not drawn),-,-,-,-,-,-
COc1ccccc1N=Nc1ccc(O)c2ncccc12,-,66,-,-,-,-
CCOC(=O)/C(C#N)=C\c1ccc(N2CCN(C/C=C/c3ccccc3)CC2)cc1,76,-,-,-,-,-
COCCCNC(=S)NNC(=O)c1ccccn1,-,67,-,-,-,-
CC1CCCCN1C(=O)N[C@@H](Cc1ccccc1)C(=O)O (stereo partly drawn),-,-,-,-,-,-
CC(C)Cc1nnc(NC(=O)c2ccc(N3CCCC3=O)cc2)s1,-,-,285,-,-,.
Cc1ccsc1C1C=C(c2cccc(Br)c2)Nc2ncnn21 (stereo not drawn),46,-,-,-,-,-
C[C@H]1CN([C@@H](C)CO)S(=O)(=O)c2ccc(C#CCN(C)C)cc2O[C@H]1CN(C)Cc1cccnc1,.,-,.,.,.,.
Cc1ccc(N2C(=O)CC(Sc3cccs3)C2=O)cc1 (stereo not drawn),-,-,320,-,-,-
COc1cc(/C=C(\C#N)c2nc3ccccc3[nH]2)c([N+](=O)[O-])cc1OCc1ccccc1,-,-,-,-,-,-
CC(=NNC(=O)c1cccc(Cl)c1)C1C(=O)c2ccccc2C1=O,.,.,.,.,.,-
SMILES,cardiac RTF act,ARNT TACC3 PPI,Mot1-301 SUMO,Cardiac RTF inh,Efflux pump mplx,UCH37 inh
Oc1ccc(F)c2cccnc12,-,-,-,-,-,-
O=C(COc1ccc(Br)cc1)Nc1ccccc1N1CCCC1,-,.,-,-,-,28
Cn1c(=O)c2c(nc(N3CCCCCC3)n2CCSc2nc3ccccc3o2)n(C)c1=O,-,-,422.6,-,-,-
O=C(NC(c1ccccc1)c1ccccc1)c1cccc(S(=O)(=O)NCc2ccccc2)c1,-,+,-,-,-,-
COc1ccc(-n2c(C)cc(/C=C3\SC(=S)N(Cc4ccco4)C3=O)c2C)cc1,31,-,-,-,-,-
CC(=NNS(=O)(=O)c1ccc(Br)cc1)c1cccs1,.,.,.,.,.,-
CC(C)(C)c1ccc(CNC(=O)c2ccc3c(c2)NC(=O)CO3)cc1,-,-,331.4,-,-,-
COc1ccc(-c2nc(C#N)c(N3CCCCCC3)o2)cc1,-,-,-,-,-,-
COc1ccc(CCNc2nc(=S)[nH]c3cc(OC)c(OC)cc23)cc1OC,-,56,-,-,-,-
O=C(CCC(=O)OCCCC(F)(F)C(F)(F)F)Nc1ccccc1,-,-,-,-,-,-
Cc1ccccc1NC(=S)NCCc1ccccc1,-,-,-,-,-,-
COc1ccc(C(C(=O)NC(C)(C)C)N(CCc2ccccc2)C(=O)CCC(=O)Nc2cc(C)on2)cc1 (stereo not drawn),-,-,-,-,-,-
COc1cccc(Nc2nc(NCCO)nc(N3CCCC3)n2)c1,-,+,-,-,-,-
NC(=NOC(=O)CCC1CCCCC1)c1cccc([N+](=O)[O-])c1,.,.,.,.,.,-
